# Measured values from ChEMBL document CHEMBL4837237, “Broomeanamides: Cyclic Octapeptides from an Isolate of the Fungicolous Ascomycete Sphaerostilbella broomeana from India” (J Nat Prod, 2021).
# Active and inactive are the calls of the source. No cut-off for these calls is given here. Square brackets hold non-standard residues; d marks the D form. Peptide text beside a SMILES is read from it. ξ: configuration not given here. NMeF = CN[C@@H](Cc1ccccc1)C(=O)O; Ile(3ξ) = CCC(C)[C@H](N)C(=O)O; NMeL = CN[C@@H](CC(C)C)C(=O)O; NMeV = CN[C@H](C(=O)O)C(C)C
# Key:
# Staphylococcus aureus [1] = experiment: Antibacterial activity against Staphylococcus aureus ATCC 29213 assessed as bacterial growth inhibition at 50 ug/disk measured after 24 to 72 hrs by disk diffusion assay; assay type: functional, organism-based; conditions: time 24-72 hrs
# Outline: (§1)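 Agar disk diffusion. Inoculum suspension (1–3 mL) mixed into 100 mL autoclaved medium cooled to 45 °C: yeast malt agar for the yeast, tryptic soy agar for the bacterium. Poured as 5 mL plates. 6.25 mm paper disks loaded with 50 μg sample, solvent evaporated. Incubated at room temperature 24–72 h. Amphotericin or gentamicin at 25 μg/disk as positive controls.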
# Candida albicans [2] = experiment: Antifungal activity against Candida albicans ATCC10231 assessed as fungal growth inhibition at 50 ug/disk measured after 24 to 72 hrs by disk diffusion assay; assay type: functional, organism-based; conditions: time 24-72 hrs; outline: as §1
# Cryptococcus neoformans [3] = experiment: Antifungal activity against Cryptococcus neoformans H99 assessed as fungal growth inhibition incubated for 48 hrs at 23 degC by alamarBlue dye based assay; assay type: functional
# Outline: (§2)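 Broth MIC, modified CLSI method. Overnight cultures diluted to OD600 0.8 in PBS, then 1000-fold in MOPS-buffered RPMI-1640. Exposed to serial dilutions from 0.25 to 128 μM. Growth read by adding 10% alamarBlue. S. aureus ATCC 43300: 24 h at 37 °C. C. albicans ATCC 10231: 48 h at 23 °C. C. neoformans H99: 48 h at 23 and at 37 °C. Controls: chlortetracycline + streptomycin (bacterium), amphotericin B (fungi).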
# Cryptococcus neoformans [4] = experiment: Antifungal activity against Cryptococcus neoformans H99 assessed as fungal growth inhibition incubated for 48 hrs at 37 degC by alamarBlue dye based assay; assay type: functional; outline: as §2
# Candida albicans [5] = experiment: Antifungal activity against Candida albicans ATCC 10231 assessed as fungal growth inhibition incubated for 48 hrs by alamarBlue dye based assay; assay type: functional; outline: as §2
# Staphylococcus aureus [6] = experiment: Antibacterial activity against Staphylococcus aureus ATCC 43300 assessed as bacterial growth inhibition incubated for 24 hrs by alamarBlue dye based assay; assay type: functional; outline: as §2
MIC (Cryptococcus neoformans [3]) [µg/mL],MIC (Cryptococcus neoformans [4]) [µg/mL],MIC (Candida albicans [5]) [µg/mL],MIC (Staphylococcus aureus [6]) [µg/mL],SMILES,Activity (Staphylococcus aureus [1]),Activity (Candida albicans [2])
–,–,–,–,CC(C)C[C@H]1C(=O)N[C@@H](C(C)C)C(=O)N2CCC[C@H]2C(=O)N(C)[C@@H](Cc2ccccc2)C(=O)N[C@@H](C)C(=O)N(C)[C@@H](C(C)C)C(=O)N(C)[C@@H](CC(C)C)C(=O)N[C@@H](C(C)C)C(=O)N1C (cyclo(A[NMeV][NMeL]V[NMeL]VP[NMeF])),Active,–
–,–,–,–,CN1C(=O)C2CCCN2C(=O)/C1=C/c1ccccc1 (configuration not stated),inactive,inactive
0.85,0.85,–,–,C[C@@H]1[C@H](O)[C@@H](C)/C=C/C=C/C=C/C=C/C=C/C=C/C=C/[C@H](O[C@@H]2O[C@H](C)[C@@H](O)[C@H](N)[C@@H]2O)C[C@@H]2O[C@](O)(C[C@@H](O)C[C@@H](O)[C@H](O)CC[C@@H](O)C[C@@H](O)CC(=O)O[C@H]1C)C[C@H](O)[C@H]2C(=O)O [AMPHOTERICIN B],–,–
128,8,64,128,CCC(C)[C@@H]1NC(=O)[C@H](CC(C)C)N(C)C(=O)[C@H](C(C)C)N(C)C(=O)[C@H](C)NC(=O)[C@H](Cc2ccccc2)N(C)C(=O)[C@@H]2CCCN2C(=O)[C@H](C(C)C)NC(=O)[C@H](CC(C)C)N(C)C1=O (some centres not stated) (cyclo(A[NMeV][NMeL][Ile(3ξ)][NMeL]VP[NMeF])),Active,Active
–,–,–,–,O=C1N[C@@H](Cc2ccccc2)C(=O)N2CCC[C@@H]12,inactive,inactive
–,–,–,–,O=C1N/C(=C\c2ccccc2)C(=O)N2CCCC12 (configuration not stated),inactive,inactive
–,–,–,–,O=C1/C(=C/c2ccccc2)NC(=O)C2(O)CCCN12 (configuration not stated),inactive,inactive
